# Measured values reported in ChEMBL document CHEMBL2169846, “Design and synthesis of Pictet-Spengler condensation products that exhibit oncogenic-RAS synthetic lethality and induce non-apoptotic cell death” (Bioorg Med Chem Lett, 2012).
# Activity calls are given as the source filed them. No cut-off for these calls is given here.
# How the values were obtained:
# BJeH = experiment: Cytotoxicity against human BJeH cells expressing wild type RAS at 20 ug/mL after 48 hrs by alamar blue assay; format: functional, cell-based
# U2OS [1] = experiment: Cytotoxicity against human U2OS cells at 20 ug/mL after 48 hrs by alamar blue assay; format: functional, cell-based
# [2] = molecular target: E3 ubiquitin-protein ligase Mdm2 (Homo sapiens) (UniProt Q00987); experiment: Inhibition of wild type Mdm2 at 20 ug/mL after 2 hrs by cell-based luciferase assay
# BJeLR = experiment: Cytotoxicity against human BJeLR cells expressing RAS G12V mutant at 20 ug/mL after 48 hrs by alamar blue assay; format: functional, cell-based
# HT-1080 [3] = experiment: Cytotoxicity against human HT1080 cells at 20 ug/mL after 48 hrs by alamar blue assay; format: functional, cell-based
# Procedure, shortened: (§1)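 Each cell line exposed for 48 h to a 2-fold, 12-point dilution series beginning at 20 µg/mL. Viability by Alamar blue; LC50 derived from the curves.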
# MCF7 [4] = experiment: Cytotoxicity against human MCF7 cells at 20 ug/mL after 48 hrs by alamar blue assay; format: functional, cell-based; procedure, shortened: as §1
# HT1299 = experiment: Cytotoxicity against human HT1299 cells at 20 ug/mL after 48 hrs by alamar blue assay; format: functional, cell-based; procedure, shortened: as §1
# RKO [5] = experiment: Cytotoxicity against human RKO cells at 20 ug/mL after 48 hrs by alamar blue assay; format: functional, cell-based; procedure, shortened: as §1
# [6] = tested on: E3 ubiquitin-protein ligase Mdm2 (Homo sapiens), Q00987 [C464A]; experiment: Inhibition of Mdm2 C464A mutant at 20 ug/mL after 2 hrs by cell-based luciferase assay
# [7] = Cytotoxicity against human HT1299 cells after 48 hrs by alamar blue assay; format: functional; details: HT1299, 48 h, read-out: LC50 (the source's name)
# [8] = Cytotoxicity against human BJeLR cells expressing RAS G12V mutant after 48 hrs by alamar blue assay; format: functional, cell-based; details: for CC50: read-out: LC50 (the source's name)
# U2OS [9] = experiment: Cytotoxicity against human U2OS cells after 48 hrs by alamar blue assay; format: functional; details: read-out: LC50 (the source's name)
# RKO [10] = experiment: Cytotoxicity against human RKO cells after 48 hrs by alamar blue assay; format: functional; details: read-out: LC50 (the source's name)
# HT-1080 [11] = experiment: Cytotoxicity against human HT1080 cells after 48 hrs by alamar blue assay; format: functional; details: HT-1080, 48 h, read-out: LC50 (the source's name)
# [12] = Cytotoxicity against human BJeH cells expressing wild type RAS after 48 hrs by alamar blue assay; format: functional, cell-based; details: for CC50: read-out: LC50 (the source's name)
# MCF7 [13] = experiment: Cytotoxicity against human MCF7 cells after 48 hrs by alamar blue assay; format: functional; details: MCF7, 48 h, read-out: LC50 (the source's name)
# Chain of E3 ubiquitin-protein ligase Mdm2 (Homo sapiens), Q00987 [C464A] (Q00987 whole entry C464A): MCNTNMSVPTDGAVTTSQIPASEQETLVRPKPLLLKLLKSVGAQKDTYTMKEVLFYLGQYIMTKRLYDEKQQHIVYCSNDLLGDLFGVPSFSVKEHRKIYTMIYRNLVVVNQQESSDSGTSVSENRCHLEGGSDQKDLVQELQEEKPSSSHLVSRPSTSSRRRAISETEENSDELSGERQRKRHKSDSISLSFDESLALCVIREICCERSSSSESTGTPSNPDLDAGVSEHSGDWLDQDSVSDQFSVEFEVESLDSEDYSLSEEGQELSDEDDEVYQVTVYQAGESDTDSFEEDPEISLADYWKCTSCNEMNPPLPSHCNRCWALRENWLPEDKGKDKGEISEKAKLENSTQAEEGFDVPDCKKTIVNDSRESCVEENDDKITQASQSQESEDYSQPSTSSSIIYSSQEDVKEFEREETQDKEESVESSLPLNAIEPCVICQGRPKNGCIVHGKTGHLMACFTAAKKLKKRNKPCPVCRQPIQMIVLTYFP
# Chain of E3 ubiquitin-protein ligase Mdm2 (Homo sapiens) (Q00987 whole entry, looked up): as the sequence (Q00987 whole entry C464A) above, with A464C counted along it
Compound,Activity (BJeH),Activity (U2OS [1]),inhibition [2],Activity (BJeLR),Activity (HT-1080 [3]),Activity (MCF7 [4]),Activity (HT1299),Activity (RKO [5]),inhibition [6],CC50 [7],CC50 [8],CC50 (U2OS [9]),CC50 (RKO [10]),CC50 (HT-1080 [11]),CC50 [12],CC50 (MCF7 [13]),EC50 [8],EC50 [12]
CCOC(=O)C1c2c(c3ccccc3n2C)CCN1C(=O)OC(C)(C)C (stereo not drawn),inactive,inactive,inactive,inactive,inactive,inactive,inactive,inactive,inactive,,,,,,,,,
CC(C)(C)OC(=O)N1CCc2c(n(C(=O)OC(C)(C)C)c3ccccc23)C1CC=O (stereo not drawn),,,inactive,,,,,,inactive,11.8 µM,23.4 µM,10.3 µM,7 µM,15.2 µM,48.3 µM,,,
CCOC(=O)C1c2c(c3ccccc3n2C(=O)OC(C)(C)C)CCN1C(=O)OC (stereo not drawn),inactive,inactive,inactive,inactive,inactive,inactive,inactive,inactive,inactive,,,,,,,,,
COC(OC)C1NCCc2c1[nH]c1ccccc21 (stereo not drawn),inactive,inactive,inactive,,inactive,inactive,inactive,inactive,inactive,,81.3 µM,,,,,,,
CN1C(=O)C(Cc2nccc3c2[nH]c2ccccc23)C(=O)N(C)C1=O,inactive,inactive,inactive,inactive,inactive,inactive,inactive,inactive,inactive,,,,,,,,,
CCOC(=O)C1c2[nH]c3ccccc3c2CCN1C(=O)OC (stereo not drawn),inactive,inactive,inactive,inactive,inactive,inactive,inactive,inactive,inactive,,,,,,,,,
COC(OC)C1c2[nH]c3ccccc3c2CCN1Cc1ccccc1 (stereo not drawn),inactive,,inactive,inactive,,,inactive,,inactive,,,59.5 µM,59.5 µM,59.5 µM,,59.5 µM,,
CN1C(=O)C(c2nccc3c2[nH]c2ccccc23)C(=O)N(C)C1=O,inactive,inactive,inactive,inactive,inactive,inactive,inactive,inactive,inactive,,,,,,,,,
CCCN1C(=O)C(CC(C)C2NCCc3c2[nH]c2ccccc32)C(=O)N(CCC)C1=O (stereo not drawn),inactive,inactive,inactive,inactive,inactive,inactive,inactive,inactive,inactive,,,,,,,,,
COc1ccc(N(C(=O)CCl)C(C(=O)NCCc2ccccc2)c2cccs2)cc1Cl (stereo not drawn),,,,,,,,,,,,,,,,,0.025 µM,0.58 µM
CCOC(=O)C(C)C1c2c(c3ccccc3n2C(=O)OC(C)(C)C)CCN1C(=O)OC(C)(C)C (stereo not drawn),inactive,,inactive,inactive,,,,,inactive,42.3 µM,,14.1 µM,9.9 µM,25.2 µM,,9.5 µM,,
CN1C(=O)C(Cc2nccc3c4ccccc4n(C)c23)C(=O)N(C)C1=O,inactive,,inactive,inactive,,,,,inactive,57.5 µM,,14.2 µM,15.4 µM,57.1 µM,,57.1 µM,,
CC(CC1C(=O)N(C)C(=O)N(C)C1=O)C1NCCc2c1n(C(=O)OC(C)(C)C)c1ccccc21 (stereo not drawn),inactive,inactive,inactive,,inactive,inactive,inactive,inactive,inactive,,42.7 µM,,,,,,,
COC(OC)c1nccc2c1[nH]c1ccccc12,,inactive,inactive,,inactive,inactive,inactive,inactive,inactive,,7.8 µM,,,,82.6 µM,,,
CN1C(=O)C(Cc2nccc3c4ccccc4n(C(=O)OC(C)(C)C)c23)C(=O)N(C)C1=O,inactive,inactive,inactive,inactive,inactive,inactive,inactive,inactive,inactive,,,,,,,,,
COC(=O)N1CCc2c(n(C(=O)OC(C)(C)C)c3ccccc23)C1C(OC)OC (stereo not drawn),inactive,,inactive,inactive,inactive,inactive,inactive,inactive,inactive,,,48.7 µM,,,,,,
CCOC(=O)C1NCCc2c1[nH]c1ccccc21 (stereo not drawn),,,inactive,,,inactive,inactive,inactive,inactive,,71.7 µM,81.9 µM,,81.9 µM,71.7 µM,,,
CCCN1C(=O)C(CCC2NCCc3c2[nH]c2ccccc32)C(=O)N(CCC)C1=O (stereo not drawn),inactive,inactive,inactive,inactive,inactive,inactive,inactive,inactive,inactive,,,,,,,,,
CN1C(=O)C(CCC2NCCc3c2[nH]c2ccccc32)C(=O)N(C)C1=O (stereo not drawn),inactive,inactive,inactive,inactive,inactive,inactive,inactive,inactive,inactive,,,,,,,,,
CCOC(=O)C(C)C1NCCc2c1[nH]c1ccccc21 (stereo not drawn),,inactive,inactive,,inactive,inactive,inactive,inactive,inactive,,31.6 µM,,,,73.5 µM,,,
CC(C)(C)OC(=O)N1CCc2c(n(C(=O)OC(C)(C)C)c3ccccc23)C1CCO (stereo not drawn),inactive,,inactive,inactive,inactive,inactive,inactive,,inactive,,,49.7 µM,49.7 µM,,,,,
CCOC(=O)C1c2[nH]c3ccccc3c2CCN1C(=O)OCc1ccccc1 (stereo not drawn),,,inactive,,,,,,inactive,52.9 µM,12.9 µM,12.9 µM,14.8 µM,,52.9 µM,,,
COC(=O)CC1c2[nH]c3ccccc3c2CCN1Cc1ccccc1 (stereo not drawn),inactive,inactive,inactive,,inactive,inactive,inactive,inactive,inactive,,59.8 µM,,,,,,,
CCOC(=O)C1c2[nH]c3ccccc3c2CCN1Cc1ccccc1 (stereo not drawn),inactive,inactive,inactive,inactive,inactive,inactive,inactive,inactive,inactive,,,,,,,,,
CC(CC1C(=O)N(C)C(=O)N(C)C1=O)C1NCCc2c1[nH]c1ccccc21 (stereo not drawn),,,inactive,,inactive,inactive,inactive,,inactive,,54.3 µM,,54.3 µM,,54.3 µM,,,
O=Cc1nccc2c1[nH]c1ccccc12,inactive,inactive,inactive,,,inactive,,,inactive,67.5 µM,32.4 µM,,11.1 µM,67.5 µM,,,,
